Most compounds without a hit are left out; they make up all but 3.1% or so of the library.
EWS-Fli block: EWS/Fli transcriptional activity inhibition. A673 NR0B1-luciferase reporter, viability-normalised. inhibition, % at 12.6 µM. 350,000 compounds, 0.67% hits. AID 651661;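 active = mean inhibition of at least 50% after viability correction, with every replicate also passing that limit; inconclusive = mean reaches 50% but only one of two replicates passes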;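 note: firefly luciferase signal divided by Alamar Blue viability fluorescence both relative to DMSO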
PAX8 reporter: inhibitors of PAX8 transcriptional activity in RMG-I cells; 360,000 compounds, 1.2% hits; inhibition, % at 12.6 µM; RMG-I TPO-luciferase reporter, SteadyGlo, 24 h;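 active = mean replicate inhibition at least 60% with every replicate also reaching 60%; inconclusive = only one of the two criteria is met; inactive = mean below 60% and not all replicates reaching 60%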;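 note: luciferase light reporting Pax8 driven TPO promoter activity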
PGC1a acetyl inh: modulators of PGC1a acetylation | U2OS PGC1a acetylation, AlphaScreen anti-acetyl-lysine; with virally co-expressed GCN5 acetyltransferase | inhibition, % at 15.6 µM | 350,000 compounds, 0.17% hits | AID 651687;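 active = every replicate shows inhibition of at least 40%; inconclusive = mean inhibition at least 40% but some replicate below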
Env fusion inh: HIV envelope-mediated fusion inhibition; inhibition, % at 12.3 µM; AID 651610; HeLa-JRFL Env/CEM21 cell fusion, luciferase; 360,000 compounds, 1.1% hits;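 active = mean replicate inhibition score of at least 50 and every replicate individually at or above 50; inconclusive = only one of the two criteria met; inactive = mean below 50 and not all replicates reaching 50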
FN deposit inh: fibronectin deposition inhibition. AH1F fibroblasts, Alexa488-fibronectin deposition fluorescence, overnight. inhibition, % at 12.6 µM. 350,000 compounds, 0.086% hits. AID 743247;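 active = mean inhibition across replicates of 30% or more, regardless of how many single replicates reach that level; inconclusive = mean under 30% yet at least half of replicates reach 30%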
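Material: AH1F fibroblast monolayer depositing Alexa488-labelled fibronectin into matrix / Amount: 10000 AH1F cells per well / Signal: fluorescence 485/525 nm / Medium: DMEM, 2% serum / Compound: single dose, pinned / Incubation: 1 h cell adhesion before compound, then overnight fibronectin incubation / Reagent: Alexa488-FN, 24 nM final / Read-out: inhibition of fibronectin deposition signal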
FGF22 binding: shifts melting point of recombinant human FGF22. recombinant FGF22 thermal shift, SYPRO orange fluorescence; percent of sucrose octasulfate shift, DMSO zero. activity (Tm shift, normalised), % at 9.99 µM. 340,000 compounds, 1.5% hits. AID 651658;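 active = mean Tm shift, scaled 0 neutral to 100 positive control, at about 1.3% or above, every replicate too, limit read from the data; inconclusive = no clear call, values can overlap the other calls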
Target sequence (Q9HCT0 whole entry, looked up): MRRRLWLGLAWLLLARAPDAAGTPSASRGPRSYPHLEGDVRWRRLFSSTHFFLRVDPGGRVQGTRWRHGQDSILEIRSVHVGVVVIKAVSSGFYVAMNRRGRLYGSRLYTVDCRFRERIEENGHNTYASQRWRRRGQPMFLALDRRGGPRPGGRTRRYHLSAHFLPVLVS
Hits are given with their value; n = inactive; u = inconclusive; x = no result shown; [ ] = dose if it differs, or a comment.

SMILES	EWS-Fli block	PAX8 reporter	PGC1a acetyl inh	Env fusion inh	FN deposit inh	FGF22 binding
COc1ccc(C(C(=O)NC2CCCC2)N(C(=O)c2ccco2)c2ccc(OC)c(OC)c2)cc1 (stereo unspecified)	x	n	n	n	n	x
Cc1cccc(N2CCN(C(=O)c3ccccn3)CC2C)c1 (stereo unspecified)	n	n	x	n	n	43.1
COc1cc(NC(=O)c2ccc([N+](=O)[O-])o2)ccc1NC(=O)c1ccco1	x	90	n	n	n	n
C[C@H](CO)N1C[C@H](C)[C@@H](CN(C)Cc2ccc(C(=O)Nc3ccccc3N)cc2)Oc2ccc(NC(=O)Cn3cnnn3)cc2C1=O	n	x	n	n	n	n
CCOC(=O)c1ccc(NC(=O)c2ccc(CN3CCc4ccccc4C3)cc2)cc1	n	n	x	58	n	n
COc1ccc(C2C(Oc3ccccc3)C(=O)N2c2cc(C)ccc2C)cc1OC (stereo unspecified)	x	x	n	n	n	x
COC(=O)c1ccc(CC2(C)C(=O)Nc3ccc(-c4cccc(C(F)(F)F)c4)cc32)o1 (stereo unspecified)	n	n	x	65	n	n
COc1cccc(C(C(=O)NC2CCCCC2)N(C(=O)c2cccs2)c2ccc3c(c2)OCO3)c1 (stereo unspecified)	n	n	x	n	n	44
CCn1c2ccccc2c2cc(NC(=O)CNCc3ccccc3OC)ccc21	57	n	x	n	n	n
COc1ccc(NC(=O)c2sc3cc(C(F)(F)F)cnc3c2-c2cccs2)cc1	x	x	n	x	x	x
Cc1ccc(-n2nnnc2SCC(=O)Nc2sc(C)c(C)c2C#N)cc1C	n	x	n	x	x	n
Cc1ccc(CC#N)c(-c2c(CC#N)ccc(C)c2C)c1C	n	n	n	n	n	n
C[C@@H]1CN([C@@H](C)CO)S(=O)(=O)c2ccc(/C=C/c3ccccc3)cc2O[C@@H]1CN(C)C(=O)Nc1ccc(F)cc1	n	x	n	n	n	n
O=C(C[C@H]1C[C@H](C(=O)N2CCCCC2)[C@@]2(CCc3ccccc3)c3[nH]c4ccc(Cl)cc4c3CCN2C1=O)NCCc1ccccn1	x	x	n	x	x	x
Cc1ccc(CNCC(=O)Nc2ccc(C)cc2Br)cc1	n	n	n	n	n	44
COc1cc(NC(=S)N2CCN(CCO)CC2)c(OC)cc1Cl	n	n	n	n	n	x
COc1cc(C2Oc3ccccc3C=C2[N+](=O)[O-])cc(OC)c1OC (stereo unspecified)	52	n	n	n	n	n
COc1ccc([C@@H]2[C@@H]3C(=O)N(C(C)(C)C)C(=O)[C@@H]3[C@]3(C)C(=O)N(c4cccc(Cl)c4)C(=O)N23)cc1	n	n	n	61	n	x
O=C(C[C@H]1CC[C@H]2[C@@H](COC[C@@H](O)CN2C(=O)Nc2cccc(F)c2)O1)NCc1ccccc1Cl	x	x	n	x	n	n
COc1ccc(NC(=O)Nc2ccc3c(c2)CC(=O)N([C@@H](C)CO)C[C@@H](C)[C@@H](CN(C)Cc2ccc(Oc4ccccc4)cc2)O3)cc1	n	98.2	n	n	x	x
CC(C)N1CCc2c(sc(NC(=O)C3CCCCC3)c2C(N)=O)C1	n	n	43.7	n	n	n
C[C@H](CO)N1C[C@H](C)[C@@H](CN(C)C(=O)c2ccncc2)Oc2ncc(-c3ccc(F)cc3)cc2C1=O	n	x	n	n	x	x
O=C1CN(S(=O)(=O)Cc2ccccc2)C[C@@H]2[C@@H](c3ccc(C#Cc4ccc(F)cc4)cc3)[C@@H](CO)N12	n	106	n	x	n	x
Cc1nc2ccccn2c1-c1csc(Nc2cccc(O)c2)n1	n	n	n	n	n	n
COc1ccc(NC(=S)Nc2ccc(OC(F)F)cc2)cn1	n	n	x	n	n	43
SMILES	EWS-Fli block	PAX8 reporter	PGC1a acetyl inh	Env fusion inh	FN deposit inh	FGF22 binding
Cc1ccccc1OCC(=O)Nc1nc2ccccc2[nH]1	n	n	x	n	n	43
COc1cc(OC)cc(C(=O)NCC(=O)OCC(=O)Nc2cc(S(C)(=O)=O)ccc2Cl)c1	n	n	n	n	n	n
Cc1cc(C)c(S(N)(=O)=O)c(C)c1N(C)S(=O)(=O)c1ccccc1	n	n	n	n	n	n
C[C@@H]1CN([C@@H](C)CO)C(=O)c2cc(NC(=O)Cn3cnnn3)ccc2O[C@H]1CN(C)C(=O)NC1CCCCC1	n	x	n	x	n	n
O=C([C@H]1O[C@@H](n2ccc(=O)[nH]c2=O)[C@H](O)[C@@H]1O)N1CCN(Cc2ccccn2)CC1	n	n	x	57.2	n	n
C[C@@H](NC(=O)C[C@@H]1CC[C@H]2[C@@H](COC[C@H](O)CN2Cc2ccc(C(F)(F)F)cc2)O1)c1ccccc1	n	n	n	n	n	n
CC1(C)CC(=O)C=C(NCc2ccc(Cl)c(Cl)c2)C1	x	x	x	60.1	n	x
O=S1(=O)N=C(N/N=C/c2ccc(Br)o2)c2ccccc21	n	n	n	n	x	43
CC1(C)CC(CC(=O)Nc2nccs2)(c2ccccc2)CCO1 (stereo unspecified)	n	69	x	x	n	n
Cc1ccccc1CSc1nnc(-c2ccco2)n1Cc1ccco1	x	x	99	n	n	x
CC[N+](C)(C)CCN(Cc1ccc(Cl)cc1)c1ccccn1	x	n	n	n	n	x
O=C(CN1CCN(c2cccc(Cl)c2)CC1)Nc1ccc([N+](=O)[O-])cc1C(=O)Nc1ccccc1F	n	n	x	93	n	n
CC(OC(=O)c1ccc(Cl)c([N+](=O)[O-])c1)C(=O)N1CCN(Cc2ccccc2)CC1 (stereo unspecified)	n	n	n	n	n	n
O=C(O)CSc1nnc(Nc2ccccc2)n1-c1ccccc1	n	n	x	n	n	44
O=C(N(c1ccccn1)c1ccccn1)C12CC3CC(CC(C3)C1)C2	n	n	n	n	n	n
COC(=O)c1cn(NC(=O)c2cc([N+](=O)[O-])ccc2F)c(=O)c2ccccc12	n	n	x	57	n	n
O=C(O)c1cc(-c2ccc3c(c2)OCCO3)n[nH]1	n	n	n	n	n	43
Cc1ccc(S(=O)(=O)Nc2ccc3c(c2)C(=O)N([C@H](C)CO)C[C@H](C)[C@H](CN(C)S(=O)(=O)c2ccc(Cl)cc2)OCCCC[C@H](C)O3)cc1	n	65.6	n	n	n	n

Screening data: PubChem, Broad Institute
